The text below walks through data of BindingDB's records for doi:10.1021/np300764u (Heinrich-Heine University, 2013).

For test [1], the target named is Receptor tyrosine-protein kinase erbB-2 (Homo sapiens, UniProt P04626). Put plainly: Inhibition of ERBB2 (unknown origin). In short, it runs like this: (§1)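 Biochemical (cell-free) assay within a panel of 24 protein kinases. Results reported as IC50 values. Procedure as described in earlier work.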
The target of another test is T1, Ephrin type-B receptor 4 (Homo sapiens, UniProt P54760).
T1 sequence (P54760 whole entry): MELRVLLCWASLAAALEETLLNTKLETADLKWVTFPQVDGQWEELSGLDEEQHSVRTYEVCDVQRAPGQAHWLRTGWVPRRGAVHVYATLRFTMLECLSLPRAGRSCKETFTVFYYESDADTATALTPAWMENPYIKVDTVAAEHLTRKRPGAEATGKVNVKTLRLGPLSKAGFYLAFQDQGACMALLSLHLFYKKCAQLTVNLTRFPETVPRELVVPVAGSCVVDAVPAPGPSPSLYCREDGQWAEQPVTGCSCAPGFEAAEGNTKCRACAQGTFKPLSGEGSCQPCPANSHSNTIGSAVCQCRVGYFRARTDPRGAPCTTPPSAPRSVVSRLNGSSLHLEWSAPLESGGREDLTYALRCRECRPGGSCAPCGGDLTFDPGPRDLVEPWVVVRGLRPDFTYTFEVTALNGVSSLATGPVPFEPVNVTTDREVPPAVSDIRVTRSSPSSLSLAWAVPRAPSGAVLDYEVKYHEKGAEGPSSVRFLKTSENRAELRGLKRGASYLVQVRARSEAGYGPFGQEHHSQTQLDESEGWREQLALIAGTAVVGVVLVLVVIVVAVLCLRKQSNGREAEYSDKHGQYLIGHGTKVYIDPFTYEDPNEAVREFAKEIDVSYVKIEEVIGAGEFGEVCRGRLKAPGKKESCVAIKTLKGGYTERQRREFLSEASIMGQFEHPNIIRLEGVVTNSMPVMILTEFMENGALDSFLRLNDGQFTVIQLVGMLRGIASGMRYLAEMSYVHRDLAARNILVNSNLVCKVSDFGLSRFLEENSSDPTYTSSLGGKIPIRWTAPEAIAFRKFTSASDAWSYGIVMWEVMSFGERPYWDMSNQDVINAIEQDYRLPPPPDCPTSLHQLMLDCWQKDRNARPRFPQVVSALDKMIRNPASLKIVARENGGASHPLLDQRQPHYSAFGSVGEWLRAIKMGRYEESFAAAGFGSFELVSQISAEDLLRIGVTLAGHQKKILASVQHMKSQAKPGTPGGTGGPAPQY
Put plainly: Inhibition of EPHB4 (unknown origin). In short, it runs like this: as §1

Sequence of Receptor tyrosine-protein kinase erbB-2 (P04626 whole entry): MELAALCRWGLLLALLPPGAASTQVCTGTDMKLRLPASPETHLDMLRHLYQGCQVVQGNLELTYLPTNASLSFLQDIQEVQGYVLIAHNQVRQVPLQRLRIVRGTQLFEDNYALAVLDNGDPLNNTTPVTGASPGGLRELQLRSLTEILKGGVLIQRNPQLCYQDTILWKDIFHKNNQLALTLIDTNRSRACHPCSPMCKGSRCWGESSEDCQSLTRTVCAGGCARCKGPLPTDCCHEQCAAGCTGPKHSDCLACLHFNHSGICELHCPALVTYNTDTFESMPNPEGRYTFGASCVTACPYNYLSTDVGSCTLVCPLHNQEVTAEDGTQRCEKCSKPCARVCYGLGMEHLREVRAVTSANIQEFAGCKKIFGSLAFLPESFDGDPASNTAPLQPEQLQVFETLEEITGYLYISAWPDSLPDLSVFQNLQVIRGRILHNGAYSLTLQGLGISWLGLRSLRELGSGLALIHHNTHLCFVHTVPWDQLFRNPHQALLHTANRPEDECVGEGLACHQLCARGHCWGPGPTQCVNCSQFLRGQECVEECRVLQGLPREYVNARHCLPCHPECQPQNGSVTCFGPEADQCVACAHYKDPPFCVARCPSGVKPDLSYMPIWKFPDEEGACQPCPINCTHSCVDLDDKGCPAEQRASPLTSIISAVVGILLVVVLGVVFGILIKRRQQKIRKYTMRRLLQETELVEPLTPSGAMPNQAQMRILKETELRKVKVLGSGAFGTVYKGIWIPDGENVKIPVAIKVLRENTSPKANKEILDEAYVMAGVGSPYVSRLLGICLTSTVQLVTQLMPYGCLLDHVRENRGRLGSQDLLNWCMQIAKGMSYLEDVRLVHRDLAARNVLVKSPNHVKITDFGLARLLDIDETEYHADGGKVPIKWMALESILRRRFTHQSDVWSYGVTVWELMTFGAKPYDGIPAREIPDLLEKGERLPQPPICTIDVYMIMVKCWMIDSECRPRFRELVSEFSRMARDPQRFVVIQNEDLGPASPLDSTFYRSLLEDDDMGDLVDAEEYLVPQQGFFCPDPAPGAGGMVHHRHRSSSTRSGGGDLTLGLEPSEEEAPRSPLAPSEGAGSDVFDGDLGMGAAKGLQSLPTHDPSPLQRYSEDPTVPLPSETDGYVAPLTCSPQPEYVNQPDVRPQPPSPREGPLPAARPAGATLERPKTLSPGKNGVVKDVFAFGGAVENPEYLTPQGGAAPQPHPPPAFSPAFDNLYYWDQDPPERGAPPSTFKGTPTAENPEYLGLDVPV

For the compound `O=NC(Cc1cc(Br)c(O)c(Oc2ccc(CCNC(=O)C(Cc3cc(Br)c(O)c(-c4cc(CC(N=O)C(=O)NCCc5ccc(O)c(Br)c5)cc(Br)c4O)c3)N=O)cc2Br)c1)C(=O)NCCc1ccc(O)c(Br)c1` (stereo not drawn) [Sesquibastadin 1], the values for the IC50 (in test [1]; at Ephrin type-B receptor 4) were 2100 nM and 3400 nM, respectively.
For `O=NC(Cc1cc(Br)c(O)c(-c2cc(CC(N=O)C(=O)NCCc3ccc(O)c(Br)c3)cc(Br)c2O)c1)C(=O)NCCc1ccc(O)c(Br)c1` (stereo not drawn) [BASTADIN 3], the IC50 (in general, the concentration that inhibits the measured activity by half) in test [1] was found to be 2100 nM.
